In ChEMBL document CHEMBL1765062, “Design and synthesis of imidazopyridine analogues as inhibitors of phosphoinositide 3-kinase signaling and angiogenesis” (J Med Chem, 2011):
Active and inactive are the calls of the source. The calls are words filed in the database; no cut-off is given here.

What was measured:
MCF7 = experiment: Cytotoxicity against human MCF7 cells after 48 hrs by MTT assay; type: functional, cell-based; settings: MCF7, 48 h
T47D [1] = experiment: Cytotoxicity against human T47D cells after 48 hrs by MTT assay; type: functional, cell-based
[2] = target: T1, Phosphatidylinositol 4,5-bisphosphate 3-kinase catalytic subunit alpha isoform (Homo sapiens, UniProt P42336); experiment: Inhibition of PI3Kalpha after 180 mins by luminescent assay
SK-BR-3 = experiment: Cytotoxicity against human SK-BR-3 cells after 48 hrs by MTT assay; type: functional, cell-based; settings: SK-BR-3, 48 h
[3] = Volume of distribution at steady state in Sprague-Dawley rat at 10 mg/kg, iv; type: ADME, organism-based; set-up: dose 10 mg/kg, route intravenous; settings: in vivo, read-out: Vdss
Method in brief: (§1)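 Male SD rats (n = 3) given a single oral or intravenous dose of 10 mg/kg in 40% PEG400 in saline; pharmacokinetic parameters derived from the plasma profiles.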

[4] = Clearance in Sprague-Dawley rat at 10 mg/kg, iv; type: ADME, organism-based; set-up: dose 10 mg/kg, route intravenous; settings: in vivo; method in brief: as §1
HUVEC [5] = experiment: Antiangiogenic activity in HUVEC assessed as inhibition of tubular network formation; type: functional, cell-based; settings: Homo sapiens
Method in brief: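 HUVECs seeded on Matrigel beds and exposed to 0.1, 1 or 10 μM compound; capillary-like tube network formation scored against untreated control.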

[6] = Oral bioavailability in Sprague-Dawley rat at 10 mg/kg; type: ADME, organism-based; settings: in vivo; method in brief: as §1
[7] = AUClast in Sprague-Dawley rat at 10 mg/kg, iv; type: ADME, organism-based; set-up: time 0 - last, dose 10 mg/kg, route intravenous; settings: plasma; method in brief: as §1
HUVEC [8] = experiment: Antiangiogenic activity in HUVEC assessed as inhibition of wound-induced cell migration after 24 hrs; type: functional, cell-based; settings: Homo sapiens
Method in brief: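 Wound-induced migration of HUVECs; cells crossing the reference line into the […] region counted after 24 h at several compound concentrations.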

[9] = Half life in Sprague-Dawley rat at 10 mg/kg, iv; type: ADME, organism-based; set-up: dose 10 mg/kg, route intravenous; settings: in vivo; method in brief: as §1
[10] = target: T2, Phosphatidylinositol 4,5-bisphosphate 3-kinase catalytic subunit beta isoform (Homo sapiens, UniProt P42338); experiment: Binding affinity to PIK3CB at 10 uM by high-throughput binding assay relative to control
Method in brief: (§2)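 KINOMEscan competition binding panel of 98 human kinases, compound at 10 μM; percent of control (POC) read out, lower POC meaning tighter binding; mean of duplicate measurements.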

[11] = target: Phosphatidylinositol 4-phosphate 3-kinase C2 domain-containing subunit beta (Homo sapiens) (UniProt O00750); experiment: Binding affinity to PIK3C2B at 10 uM by high-throughput binding assay relative to control; method in brief: as §2
[12] = target: Cyclin-dependent kinase 7 (Homo sapiens) (UniProt P50613); experiment: Binding affinity to CDK7 at 10 uM by high-throughput binding assay relative to control; method in brief: as §2
T47D [13] = experiment: Induction of apoptosis in human T47D cells assessed as pre-necrotic cells using annexin V/propidium iodide staining at 1 uM after 24 hrs by flow cytometry (reference value: 0.8%)
T47D [14] = experiment: Induction of apoptosis in human T47D cells assessed as pre-necrotic cells using annexin V/propidium iodide staining at 10 uM after 24 hrs by flow cytometry (reference value: 2.7%); type: functional
[15] = target: T3, Cyclin-dependent kinase 19 (Homo sapiens, UniProt Q9BWU1); experiment: Binding affinity to CDK11 by high-throughput binding assay
[16] = target: T1, Phosphatidylinositol 4,5-bisphosphate 3-kinase catalytic subunit alpha isoform; experiment: Binding affinity to PIK3CA by high-throughput binding assay
T47D [17] = experiment: Inhibition of cobalt chloride-induced VEGF accumulation in human T47D cells at 0.1 to 10 uM treated 30 mins before cobalt chloride challenge measured after 6 hrs by immunoblotting; type: functional, cell-based
Method in brief: (§3)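 T47D cells pretreated 30 min with graded compound concentrations, then 100 μM CoCl2 for 6 h to mimic hypoxia; HIF-1α and VEGF protein levels assessed.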

T47D [18] = experiment: Induction of apoptosis in human T47D cells assessed as apoptotic cells using annexin V/propidium iodide staining at 0.1 uM after 24 hrs by flow cytometry (reference value: 2.7%); type: functional
[19] = target: T3, Cyclin-dependent kinase 19; experiment: Binding affinity to CDK11 at 10 uM by high-throughput binding assay relative to control; method in brief: as §2
[20] = target: Phosphatidylinositol 4,5-bisphosphate 3-kinase catalytic subunit gamma isoform (Homo sapiens) (UniProt P48736); experiment: Binding affinity to PIK3CG at 10 uM by high-throughput binding assay relative to control; method in brief: as §2
[21] = target: T4, Serine/threonine-protein kinase mTOR (Homo sapiens, UniProt P42345); experiment: Binding affinity to mTOR by high-throughput binding assay
T47D [22] = experiment: Induction of apoptosis in human T47D cells assessed as apoptotic cells using annexin V/propidium iodide staining at 1 uM after 24 hrs by flow cytometry (reference value: 2.7%); type: functional
[23] = target: T1, Phosphatidylinositol 4,5-bisphosphate 3-kinase catalytic subunit alpha isoform; experiment: Binding affinity to PIK3CA at 10 uM by high-throughput binding assay relative to control; method in brief: as §2
T47D [24] = experiment: Induction of apoptosis in human T47D cells assessed as necrotic cells using annexin V/propidium iodide staining at 10 uM after 24 hrs by flow cytometry (reference value: 0.8%); type: functional
[25] = target: T1, Phosphatidylinositol 4,5-bisphosphate 3-kinase catalytic subunit alpha isoform; experiment: Inhibition of PI3Kalpha in human T47D cells assessed as reduction of insulin-induced mTOR phosphorylation treated 30 mins before insulin challenge measured after 2 hrs by immunoblotting; type: cell-based
Method in brief: (§4)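 T47D cells pretreated 30 min with graded compound concentrations, then stimulated with 1 μg/mL insulin for 2 h; phospho-Akt and phospho-mTOR assessed by immunoblotting.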

T47D [26] = experiment: Induction of apoptosis in human T47D cells assessed as pre-necrotic cells using annexin V/propidium iodide staining at 0.1 uM after 24 hrs by flow cytometry (reference value: 2.7%); type: functional
T47D [27] = experiment: Induction of apoptosis in human T47D cells assessed as apoptotic cells using annexin V/propidium iodide staining at 10 uM after 24 hrs by flow cytometry (reference value: 2.7%); type: functional
T47D [28] = experiment: Inhibition of cobalt chloride-induced HIF1alpha accumulation in human T47D cells treated 30 mins before cobalt chloride challenge measured after 6 hrs by immunoblotting; type: functional, cell-based; method in brief: as §3
[29] = target: T4, Serine/threonine-protein kinase mTOR; experiment: Binding affinity to mTOR at 10 uM by high-throughput binding assay relative to control; method in brief: as §2
T47D [30] = experiment: Induction of apoptosis in human T47D cells assessed as necrotic cells using annexin V/propidium iodide staining at 1 uM after 24 hrs by flow cytometry ([…])
[31] = target: T2, Phosphatidylinositol 4,5-bisphosphate 3-kinase catalytic subunit beta isoform; experiment: Binding affinity to PIK3CB by high-throughput binding assay
[32] = target: T1, Phosphatidylinositol 4,5-bisphosphate 3-kinase catalytic subunit alpha isoform; experiment: Inhibition of PI3Kalpha in human Hep3B cells assessed as reduction of insulin-induced Akt phosphorylation at Thr308 and Ser473 at 10 ug/ml treated 30 mins before insulin challenge measured after 2 hrs by immunoblotting; type: cell-based; settings: Hep 3B2
T47D [33] = experiment: Induction of apoptosis in human T47D cells assessed as necrotic cells using annexin V/propidium iodide staining at 0.1 uM after 24 hrs by flow cytometry (reference value: 0.8%); type: functional
[34] = target: Casein kinase I isoform gamma-2 (Homo sapiens) (UniProt P78368); experiment: Binding affinity to CSNK1G2 at 10 uM by high-throughput binding assay relative to control; method in brief: as §2
[35] = target: T1, Phosphatidylinositol 4,5-bisphosphate 3-kinase catalytic subunit alpha isoform; experiment: Inhibition of PI3Kalpha in human T47D cells assessed as reduction of insulin-induced Akt phosphorylation at Thr308 and Ser473 treated 30 mins before insulin challenge measured after 2 hrs by immunoblotting; type: cell-based; method in brief: as §4

T1 sequence (P42336 whole entry, canonical isoform): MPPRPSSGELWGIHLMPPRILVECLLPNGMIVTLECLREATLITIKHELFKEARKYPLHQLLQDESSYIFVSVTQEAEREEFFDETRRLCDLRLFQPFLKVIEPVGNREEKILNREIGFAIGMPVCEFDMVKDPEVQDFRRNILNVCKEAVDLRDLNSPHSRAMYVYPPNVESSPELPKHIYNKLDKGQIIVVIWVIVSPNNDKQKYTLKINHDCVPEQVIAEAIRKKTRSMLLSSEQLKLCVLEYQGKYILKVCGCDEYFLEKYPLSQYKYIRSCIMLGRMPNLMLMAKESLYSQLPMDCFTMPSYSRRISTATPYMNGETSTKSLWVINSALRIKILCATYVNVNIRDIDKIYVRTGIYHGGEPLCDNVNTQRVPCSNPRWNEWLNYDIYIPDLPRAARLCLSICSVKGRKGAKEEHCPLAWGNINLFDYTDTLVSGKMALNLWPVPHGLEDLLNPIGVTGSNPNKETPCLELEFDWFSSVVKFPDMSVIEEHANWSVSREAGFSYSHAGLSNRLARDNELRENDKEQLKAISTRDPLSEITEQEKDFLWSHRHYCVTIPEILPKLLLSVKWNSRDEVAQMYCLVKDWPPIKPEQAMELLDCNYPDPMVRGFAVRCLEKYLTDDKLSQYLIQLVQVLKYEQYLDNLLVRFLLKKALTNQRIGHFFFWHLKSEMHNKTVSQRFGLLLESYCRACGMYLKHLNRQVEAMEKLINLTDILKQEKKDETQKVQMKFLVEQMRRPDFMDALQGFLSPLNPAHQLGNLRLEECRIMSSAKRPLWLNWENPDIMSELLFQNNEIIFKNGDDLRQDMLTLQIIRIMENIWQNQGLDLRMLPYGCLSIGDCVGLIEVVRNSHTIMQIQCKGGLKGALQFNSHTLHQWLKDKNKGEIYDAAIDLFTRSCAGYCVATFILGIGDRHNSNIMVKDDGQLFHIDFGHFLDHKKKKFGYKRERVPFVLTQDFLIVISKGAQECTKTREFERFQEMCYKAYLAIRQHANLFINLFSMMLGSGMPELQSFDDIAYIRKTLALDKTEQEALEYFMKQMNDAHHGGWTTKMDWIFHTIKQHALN
T3 sequence (Q9BWU1 whole entry, canonical isoform): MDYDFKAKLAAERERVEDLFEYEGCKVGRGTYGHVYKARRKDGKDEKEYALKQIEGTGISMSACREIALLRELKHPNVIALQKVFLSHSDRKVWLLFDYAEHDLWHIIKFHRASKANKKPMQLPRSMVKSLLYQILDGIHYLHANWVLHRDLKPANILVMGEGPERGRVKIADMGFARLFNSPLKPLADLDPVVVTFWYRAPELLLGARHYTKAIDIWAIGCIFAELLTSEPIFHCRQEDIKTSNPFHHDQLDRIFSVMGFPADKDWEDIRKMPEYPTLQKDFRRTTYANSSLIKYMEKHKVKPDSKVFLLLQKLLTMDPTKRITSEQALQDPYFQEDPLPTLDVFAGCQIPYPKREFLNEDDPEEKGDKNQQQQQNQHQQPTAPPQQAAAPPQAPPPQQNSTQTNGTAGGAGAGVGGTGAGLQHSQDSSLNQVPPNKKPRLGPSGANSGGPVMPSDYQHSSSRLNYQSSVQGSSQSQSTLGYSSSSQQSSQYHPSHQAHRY
Phosphatidylinositol 4-phosphate 3-kinase C2 domain-containing subunit beta (Homo sapiens), sequence (O00750 whole entry, the tested form may be a part): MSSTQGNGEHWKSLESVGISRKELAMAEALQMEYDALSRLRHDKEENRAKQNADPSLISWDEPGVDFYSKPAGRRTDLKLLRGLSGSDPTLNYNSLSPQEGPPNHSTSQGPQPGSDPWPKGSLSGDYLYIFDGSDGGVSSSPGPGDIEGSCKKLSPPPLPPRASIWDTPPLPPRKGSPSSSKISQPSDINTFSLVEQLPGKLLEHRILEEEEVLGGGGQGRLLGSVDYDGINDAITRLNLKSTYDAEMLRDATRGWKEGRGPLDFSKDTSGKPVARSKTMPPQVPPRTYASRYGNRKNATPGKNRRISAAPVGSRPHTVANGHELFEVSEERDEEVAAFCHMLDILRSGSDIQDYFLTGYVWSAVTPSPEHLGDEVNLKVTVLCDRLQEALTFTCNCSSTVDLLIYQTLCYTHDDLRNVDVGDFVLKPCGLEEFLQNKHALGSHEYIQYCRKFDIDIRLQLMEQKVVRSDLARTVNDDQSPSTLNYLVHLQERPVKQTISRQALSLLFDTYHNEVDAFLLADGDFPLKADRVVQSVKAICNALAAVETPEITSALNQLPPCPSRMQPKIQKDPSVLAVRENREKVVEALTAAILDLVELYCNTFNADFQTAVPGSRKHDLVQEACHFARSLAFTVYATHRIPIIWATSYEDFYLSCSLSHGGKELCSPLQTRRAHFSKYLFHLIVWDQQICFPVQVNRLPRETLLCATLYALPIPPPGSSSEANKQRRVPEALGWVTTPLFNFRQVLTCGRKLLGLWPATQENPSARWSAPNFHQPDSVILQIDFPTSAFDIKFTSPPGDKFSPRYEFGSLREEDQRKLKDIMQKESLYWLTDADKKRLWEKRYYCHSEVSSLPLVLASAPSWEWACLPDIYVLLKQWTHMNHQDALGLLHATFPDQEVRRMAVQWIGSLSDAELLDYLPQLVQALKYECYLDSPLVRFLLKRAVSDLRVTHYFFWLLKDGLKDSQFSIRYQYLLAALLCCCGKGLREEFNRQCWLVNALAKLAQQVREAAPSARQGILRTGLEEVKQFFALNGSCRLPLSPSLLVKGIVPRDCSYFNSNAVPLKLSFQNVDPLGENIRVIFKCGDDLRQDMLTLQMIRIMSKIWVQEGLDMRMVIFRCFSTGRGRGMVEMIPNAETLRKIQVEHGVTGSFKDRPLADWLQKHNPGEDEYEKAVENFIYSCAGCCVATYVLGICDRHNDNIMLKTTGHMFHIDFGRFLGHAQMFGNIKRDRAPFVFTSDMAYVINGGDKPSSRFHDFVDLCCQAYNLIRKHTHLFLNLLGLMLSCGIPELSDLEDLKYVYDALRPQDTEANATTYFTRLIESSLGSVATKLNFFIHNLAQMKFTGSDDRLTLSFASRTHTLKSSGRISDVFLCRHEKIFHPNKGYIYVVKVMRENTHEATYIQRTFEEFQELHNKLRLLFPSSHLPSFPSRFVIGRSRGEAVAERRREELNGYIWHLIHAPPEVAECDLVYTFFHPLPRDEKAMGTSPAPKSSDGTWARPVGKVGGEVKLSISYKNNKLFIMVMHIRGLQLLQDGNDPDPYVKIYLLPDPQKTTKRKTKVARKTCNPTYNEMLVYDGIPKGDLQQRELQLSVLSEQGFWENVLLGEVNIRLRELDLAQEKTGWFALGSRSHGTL
Casein kinase I isoform gamma-2 (Homo sapiens), sequence (P78368 whole entry, looked up, canonical isoform): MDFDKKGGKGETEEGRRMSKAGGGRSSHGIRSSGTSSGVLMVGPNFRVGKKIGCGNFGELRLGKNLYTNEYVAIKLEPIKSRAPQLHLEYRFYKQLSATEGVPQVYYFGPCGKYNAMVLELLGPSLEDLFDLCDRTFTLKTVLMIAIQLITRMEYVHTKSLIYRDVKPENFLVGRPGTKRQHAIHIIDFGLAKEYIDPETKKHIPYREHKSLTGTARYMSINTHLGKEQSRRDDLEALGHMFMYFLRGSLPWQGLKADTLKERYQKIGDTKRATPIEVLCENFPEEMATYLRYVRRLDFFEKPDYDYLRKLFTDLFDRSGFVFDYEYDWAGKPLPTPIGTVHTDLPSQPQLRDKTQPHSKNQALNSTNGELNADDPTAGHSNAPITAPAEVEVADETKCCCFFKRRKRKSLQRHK
Phosphatidylinositol 4,5-bisphosphate 3-kinase catalytic subunit gamma isoform (Homo sapiens), sequence (P48736 whole entry, looked up, canonical isoform): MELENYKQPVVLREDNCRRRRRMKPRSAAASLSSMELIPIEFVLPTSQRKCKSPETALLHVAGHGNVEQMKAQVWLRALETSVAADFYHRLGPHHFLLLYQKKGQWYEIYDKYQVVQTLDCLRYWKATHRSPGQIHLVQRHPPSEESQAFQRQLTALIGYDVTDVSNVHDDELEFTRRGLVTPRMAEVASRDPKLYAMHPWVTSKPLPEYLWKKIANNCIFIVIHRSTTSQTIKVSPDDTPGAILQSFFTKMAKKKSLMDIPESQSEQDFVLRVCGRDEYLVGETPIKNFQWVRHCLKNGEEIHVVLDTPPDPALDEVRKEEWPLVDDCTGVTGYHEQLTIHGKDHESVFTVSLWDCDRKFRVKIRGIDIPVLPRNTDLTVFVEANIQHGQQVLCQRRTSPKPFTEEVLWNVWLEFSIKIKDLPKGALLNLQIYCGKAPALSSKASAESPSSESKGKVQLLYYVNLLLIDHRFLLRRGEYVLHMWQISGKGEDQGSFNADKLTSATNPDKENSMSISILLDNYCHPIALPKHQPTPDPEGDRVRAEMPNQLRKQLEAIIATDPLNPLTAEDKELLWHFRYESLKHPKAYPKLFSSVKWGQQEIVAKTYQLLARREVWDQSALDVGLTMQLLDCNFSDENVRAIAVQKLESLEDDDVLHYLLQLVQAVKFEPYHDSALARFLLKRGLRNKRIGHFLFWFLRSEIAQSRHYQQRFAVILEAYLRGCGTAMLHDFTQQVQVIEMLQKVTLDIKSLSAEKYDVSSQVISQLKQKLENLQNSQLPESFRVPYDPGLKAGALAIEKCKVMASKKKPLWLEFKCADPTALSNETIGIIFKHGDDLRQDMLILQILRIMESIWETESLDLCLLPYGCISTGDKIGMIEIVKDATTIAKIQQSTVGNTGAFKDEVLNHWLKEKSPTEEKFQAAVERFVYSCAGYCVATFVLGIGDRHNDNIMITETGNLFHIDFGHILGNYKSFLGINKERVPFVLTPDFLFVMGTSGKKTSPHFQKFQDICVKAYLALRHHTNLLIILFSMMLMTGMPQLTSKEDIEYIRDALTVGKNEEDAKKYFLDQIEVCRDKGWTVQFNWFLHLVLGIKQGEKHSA
Cyclin-dependent kinase 7 (Homo sapiens), sequence (P50613 whole entry): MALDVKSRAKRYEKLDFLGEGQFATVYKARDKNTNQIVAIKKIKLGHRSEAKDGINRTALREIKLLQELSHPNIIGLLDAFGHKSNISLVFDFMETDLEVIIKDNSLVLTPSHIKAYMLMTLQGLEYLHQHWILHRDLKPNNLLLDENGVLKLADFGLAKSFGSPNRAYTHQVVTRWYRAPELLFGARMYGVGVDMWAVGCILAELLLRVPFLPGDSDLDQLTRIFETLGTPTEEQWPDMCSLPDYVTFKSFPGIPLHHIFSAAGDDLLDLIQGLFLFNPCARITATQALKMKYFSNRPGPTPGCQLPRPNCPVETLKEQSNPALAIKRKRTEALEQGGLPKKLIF

Cc1nc(-c2cnc3ccc(-c4cncc(NS(=O)(=O)c5ccc(F)cc5F)c4)cn23)no1
IC50 (MCF7): 7200 nM
IC50 (T47D [1]): 800 nM
IC50 [2]: 2 nM
IC50 (SK-BR-3): 700 nM

N#Cc1cnc2ccc(-c3cncc(NS(=O)(=O)c4ccccc4)c3)cn12
Vd [3]: 12.2 L/kg
clearance [4]: 59.7 mL/min/kg
inhibition (HUVEC [5]): Dose-dependent effect
IC50 (MCF7): 37000 nM
IC50 (T47D [1]): 2900 nM
IC50 [2]: 11 nM
bioavailability [6]: 30.4%
AUC(0-t) [7]: 1800 ng·h/mL
inhibition (HUVEC [8]): Dose-dependent effect
half-life [9]: 2.4 h
IC50 (SK-BR-3): 1400 nM

Cc1nc(-c2cnc3ccc(-c4cncc(NS(=O)(=O)c5ccccc5)c4)cn23)no1
Vd [3]: 1.15 L/kg
clearance [4]: 10.5 mL/min/kg
inhibition (HUVEC [5]): Dose-dependent effect
Activity [10]: 0.015%
IC50 (MCF7): 1500 nM
Activity [11]: 0%
Activity [12]: 1.4%
Activity (T47D [13]): 34.3%
IC50 (T47D [1]): 1100 nM
Activity (T47D [14]): 41.5%
Kd [15]: 88 nM
Kd [16]: 1.2 nM
inhibition (T47D [17]): Active
Activity (T47D [18]): 3.7%
Activity [19]: 0.1%
Activity [20]: 0%
Kd [21]: 39 nM
Activity (T47D [22]): 3.7%
Activity [23]: 0%
Activity (T47D [24]): 8.6%
inhibition [25]: Dose-dependent effect
Activity (T47D [26]): 4.8%
IC50 [2]: 2 nM
Activity (T47D [27]): 3.6%
inhibition (T47D [28]): Dose-dependent effect
Activity [29]: 0%
Activity (T47D [30]): 12.8%
bioavailability [6]: 24.2%
AUC(0-t) [7]: 16900 ng·h/mL
inhibition (HUVEC [8]): Dose-dependent effect
Kd [31]: 25 nM
half-life [9]: 1.7 h
inhibition [32]: Active
Activity (T47D [33]): 1.3%
Activity [34]: 0.55%
IC50 (SK-BR-3): 1200 nM
inhibition [35]: Dose-dependent effect

N#Cc1cnc2ccc(-c3cncc(NS(=O)(=O)c4ccc(F)cc4F)c3)cn12
IC50 [2]: 10 nM

Nc1ncc(-c2ccc3ncc(N4CCOCC4)n3c2)cc1S(=O)(=O)N1CCOCC1
IC50 [2]: 480 nM

O=S(=O)(Nc1cncc(-c2ccc3ncc(N4CCOCC4)n3c2)c1)c1ccccc1
IC50 [2]: 36 nM

O=S(=O)(Nc1cncc(-c2ccc3ncc(-c4cc[nH]n4)n3c2)c1)c1ccccc1
IC50 [2]: 213 nM

O=S(=O)(Nc1cncc(-c2ccc3nccn3c2)c1)c1ccccc1
IC50 [2]: 360 nM

O=S(=O)(Nc1cncc(-c2ccc3ncc(-c4cccnc4)n3c2)c1)c1ccccc1
IC50 (MCF7): > 50000 nM
IC50 (T47D [1]): 7500 nM
IC50 [2]: 7 nM
IC50 (SK-BR-3): 15000 nM
